The record followed here is PubChem BioAssay.

Assay [1] is described as follows: reducers of endogenous Her2 protein level, primary screen, SKBR3 breast tumor cells, AlphaScreen, ATP viability (AID 461).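 On Her2 level: lower value means less Her2 protein in the cells.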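 On viability: percent of carrier control wells set as 100% viability.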 As to conditions: 18-24 h, measured here: SKBR3 viability, ATP luminescence, at 10 µM.
The target of assay [2] is Receptor tyrosine-protein kinase erbB-2 (Homo sapiens) (UniProt P04626). The assay is described as above. The note with it: 18-24 h, at 10 µM, stronger effect = lower value.
Assay [3] can be described thus: SK-BR-3 cell growth inhibitors, pilot screen, 24 h, human (AID 572;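 active means viability at or below 10% of carrier control in both of two separate runs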;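 further: compound exposure lasted between 18 and 24 h rather than exactly 24 h; 100% = carrier-treated control wells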). As to conditions: SK-BR-3 viability, CellTiter-Glo luminescence, at 10 µM, stronger effect = lower value. A general note: In ATP-based viability assays light output follows the ATP content of the culture.
Assay [4] is described as follows: HUVEC growth inhibition – cell-based, human, primary screen (AID 575;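 active means viability at or below 30% in both replicate assays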;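 further: 100% = median of untreated cell wells with 0.1% DMSO on each plate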). The note with it: HUVEC proliferation, CellTiter-Glo luminescence, 72 h; at 10 µM; stronger effect = lower value. The procedure, abridged:
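Material: primary human umbilical vein endothelial cells / Schedule: 72 h exposure, 37 °C, 5% CO2, 30 min RT equilibration / Signal: ATP-based CellTiter-Glo luminescent read / Read-out basis: percent of median DMSO-control luminescence / Control set: 32 DMSO-only cell-control wells (high), 32 MePR drug-control wells (low) per plate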

Assay [5] is described as follows: growth inhibitors of H69AR lung tumor, primary screen, human, duplicate replicates (AID 580;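 active means viability at or under a set limit in both replicates, limit being median viability minus 3 SD, cut at about 48% in these data, passing the limit was not always enough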;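 further: 100% = mean luminescence of untreated wells and 0% = no signal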). The note with it: H69AR lung tumor cells viability, ATP luminescence, 72 h; at 10 µM; stronger effect = lower value.
Assay [6] in a line: reversal of MRP1-mediated doxorubicin resistance, pilot screen, H69AR cells, doxorubicin co-treatment (AID 601;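 active means viability loss from added drug above about 55%, and viability with drug at most 40%, in both replicates, limit read from the data, passing the limit was not always enough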). As to conditions: CellTiter-Glo, 72 h, at 10 µM; for differential viability (reversal): stronger effect = higher value.
Assay [7] can be described thus: 384-well plate pilot, post-Golgi transport modulator project, inhibition of yeast transport mutant growth (AID 636; in the data active means inhibition above about 31%). As to conditions: absorbance 615 nm, about 18 h, stronger effect = higher value.
Assay [8] in a line: growth suppression of yeast trafficking mutant, preliminary HTS, modulators of trafficking downstream of Golgi apparatus project, 1536-format plate, OD 615 nm (AID 637; in the data active means inhibition above about 30%). The note with it: yeast transport mutant growth, absorbance 615 nm, 18 h; stronger effect = higher value.
Setting [9] is: H69AR cells + 2 uM doxorubicin, measured here: viability with 2 uM doxorubicin, stronger effect = lower value.
Setting [10] is: H69AR cells, compound alone cytotoxicity.

Structures are written as SMILES. The source made the active and inactive calls.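 How the source made its calls, unless noted: active means Her2 level under about 52% in both replicate screens, with viability over 70% of control (limit read from the data); inconclusive means Her2 under the limit in one screen only, or viability under 70%; inactive means Her2 level above the set limit.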

Sequence of Receptor tyrosine-protein kinase erbB-2 (Homo sapiens) (P04626 whole entry, looked up): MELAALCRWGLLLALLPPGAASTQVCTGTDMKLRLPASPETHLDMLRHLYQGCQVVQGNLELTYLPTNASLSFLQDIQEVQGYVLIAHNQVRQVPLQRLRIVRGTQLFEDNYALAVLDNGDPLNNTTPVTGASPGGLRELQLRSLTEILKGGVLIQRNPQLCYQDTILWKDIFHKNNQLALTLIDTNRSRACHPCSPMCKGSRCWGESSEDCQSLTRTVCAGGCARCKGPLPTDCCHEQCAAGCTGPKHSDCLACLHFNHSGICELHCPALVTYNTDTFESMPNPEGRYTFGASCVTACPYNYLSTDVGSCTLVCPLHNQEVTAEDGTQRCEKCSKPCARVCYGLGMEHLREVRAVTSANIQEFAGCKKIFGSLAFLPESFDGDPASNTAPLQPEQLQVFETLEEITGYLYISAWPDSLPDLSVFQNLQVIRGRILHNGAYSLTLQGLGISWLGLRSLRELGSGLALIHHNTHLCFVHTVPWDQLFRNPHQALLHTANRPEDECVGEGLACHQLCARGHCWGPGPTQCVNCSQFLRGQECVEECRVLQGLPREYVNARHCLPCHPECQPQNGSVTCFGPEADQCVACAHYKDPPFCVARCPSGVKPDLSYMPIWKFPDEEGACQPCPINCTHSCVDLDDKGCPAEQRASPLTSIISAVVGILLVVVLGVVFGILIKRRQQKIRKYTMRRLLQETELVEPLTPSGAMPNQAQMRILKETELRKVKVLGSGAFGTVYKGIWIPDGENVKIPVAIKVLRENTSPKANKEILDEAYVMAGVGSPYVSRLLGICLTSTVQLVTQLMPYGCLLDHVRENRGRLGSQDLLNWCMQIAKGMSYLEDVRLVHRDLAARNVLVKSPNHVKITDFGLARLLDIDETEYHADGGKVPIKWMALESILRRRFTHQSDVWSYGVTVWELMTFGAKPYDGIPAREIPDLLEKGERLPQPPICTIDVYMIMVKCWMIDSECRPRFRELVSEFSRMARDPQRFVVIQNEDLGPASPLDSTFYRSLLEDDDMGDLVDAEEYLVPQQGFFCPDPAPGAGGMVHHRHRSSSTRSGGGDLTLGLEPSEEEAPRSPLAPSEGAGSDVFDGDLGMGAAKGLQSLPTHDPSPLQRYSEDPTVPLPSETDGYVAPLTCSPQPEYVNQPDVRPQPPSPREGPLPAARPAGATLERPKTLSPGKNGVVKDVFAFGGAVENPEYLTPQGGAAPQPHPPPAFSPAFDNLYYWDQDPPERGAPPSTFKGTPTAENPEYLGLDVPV

Regarding `COc1cc(C2=NOC(C(=O)NCc3ccc(F)cc3)C2)cc(OC)c1OC` (stereo not given), the viability (as a rule, a read-out of living cells in per cent, often relative to untreated cells) in assay [1] is 84%; in assay [3] it was 84% (inactive); in assay [4], 39.9% (inactive); in assay [5], 31.6% (active); in assay [6] (setting [9]), 83.9%; in assay [6] (setting [10]), 31.6%. Besides, the Her2 level in assay [2] is 74.5% (inactive). Besides, the differential viability (reversal) in assay [6] (H69AR cells + 2 uM doxorubicin) was -52.3% (inactive). Also, the inhibition (commonly the change of the read-out against control, counted positive when it falls) in assay [7] is -4.74% (inactive); in assay [8], -1.43% (inactive).
On to `CC(=O)Nc1ccc(S(=O)(=O)N2CCN=C2C)cc1`, for which the viability in assay [1] is 92.5%; in assay [3], 92.5% (inactive); in assay [4] it was 109% (inactive); in assay [5], 99.4% (inactive); in assay [6] (setting [9]), 96.8%; in assay [6] (setting [10]) it was 99.4%. Moreover, the Her2 level in assay [2] was 95% (inactive). The differential viability (reversal) in assay [6] (H69AR cells + 2 uM doxorubicin) was 2.62% (inactive). The figures for the inhibition in assay [7] and in assay [8] were -6.27% (inactive) and -5.08% (inactive), respectively.
Regarding `CNC(=O)CN(c1cc(C)ccc1OC)S(=O)(=O)c1ccc(C)cc1`, the viability in assay [1] is 93%; in assay [3] it was 93% (inactive); in assay [4], 108% (inactive); in assay [5] it was 103% (inactive); in assay [6] (setting [9]), 100%; in assay [6] (setting [10]), 103%. Moreover, the Her2 level in assay [2] was 113% (inactive). Moreover, the differential viability (reversal) in assay [6] (H69AR cells + 2 uM doxorubicin) was 2.79% (inactive). The values for the inhibition in assay [7] and in assay [8] were -2.93% (inactive) and -7.58% (inactive), respectively.
Regarding `Cc1csc(NC(=O)c2ccco2)n1`, the viability is 102% in assay [1]; 102% (inactive) in assay [3]; 82.9% (inactive) in assay [4]; 83.3% (inactive) in assay [5]; 81.4% in assay [6] (setting [9]); 83.3% in assay [6] (setting [10]). Moreover, in assay [2], the Her2 level is 83.5% (inactive). Besides, in assay [6] (H69AR cells + 2 uM doxorubicin), the differential viability (reversal) is 1.88% (inactive). Also, the figures for the inhibition in assay [7] and in assay [8] were -3.46% (inactive) and -5.5% (inactive), respectively.
As to `Cc1ncc(CSc2nc3ccccc3[nH]2)c(N)n1`, the viability in assay [1] was 104%; in assay [3] it was 104% (inactive); in assay [4] it was 115% (inactive); in assay [5] it was 104% (inactive); in assay [6] (setting [9]) it was 87.5%; in assay [6] (setting [10]) it was 104%. For the same compound, the Her2 level in assay [2] is 92.5% (inactive). Also, in assay [6] (H69AR cells + 2 uM doxorubicin), the differential viability (reversal) was 16.8% (inactive). Also, the inhibition was -2.03% (inactive) in assay [7] and 1.43% (inactive) in assay [8].
For the compound `O=C(Nc1ccccc1C(=O)N1CCN(c2ccccc2)CC1)c1ccco1`, the viability in assay [1] was 96%; in assay [3] it was 96% (inactive); in assay [4], 95.6% (inactive); in assay [5] it was 100% (inactive); in assay [6] (setting [9]), 94.2%; in assay [6] (setting [10]), 100%. In addition, the Her2 level in assay [2] was 101% (inactive). In assay [6] (H69AR cells + 2 uM doxorubicin), the differential viability (reversal) was 5.93% (inactive). Further, the inhibition in assay [7] is -2.53% (inactive); in assay [8] it was 4.43% (inactive).
As for `CC1CCN(C(=O)CSc2nc3ccccc3[nH]2)CC1`, the viability in assay [1] was 82%; in assay [3], 82% (inactive); in assay [4], 91.8% (inactive); in assay [5], 109% (inactive); in assay [6] (setting [9]), 94.6%; in assay [6] (setting [10]) it was 109%. Moreover, the Her2 level in assay [2] was 99.5% (inactive). In addition, in assay [6] (H69AR cells + 2 uM doxorubicin), the differential viability (reversal) was 14.7% (inactive). Further, the inhibition in assay [7] is 0.26% (inactive); in assay [8], 6% (inactive).
As to `CCOC(=O)C1(C)NC(c2ccc(OC)c(OC)c2)C2C(=O)N(CC)C(=O)C21` (stereo not given), the viability was 96.5% in assay [1]; 96.5% (inactive) in assay [3]; 89.2% (inactive) in assay [4]; 101% (inactive) in assay [5]; 93.8% in assay [6] (setting [9]); 101% in assay [6] (setting [10]). Also, the Her2 level in assay [2] was 106% (inactive). Further, the differential viability (reversal) in assay [6] (H69AR cells + 2 uM doxorubicin) is 7.14% (inactive). Also, the inhibition in assay [7] was -0.41% (inactive); in assay [8], -1.27% (inactive).
`Cc1cc2c(=O)n(CC(=O)N3CCN(c4ccccc4)CC3)cnc2s1`: the viability in assay [1] is 92%; in assay [3] it was 92% (inactive); in assay [4], 100% (inactive); in assay [5] it was 96.5% (inactive); in assay [6] (setting [9]) it was 88.2%; in assay [6] (setting [10]), 96.5%. For the same compound, in assay [2], the Her2 level is 78% (inactive). Moreover, the differential viability (reversal) in assay [6] (H69AR cells + 2 uM doxorubicin) is 8.25% (inactive). The inhibition in assay [7] is -2.11% (inactive); in assay [8], 0.18% (inactive).
`CCOC(=O)CSc1nnc(-c2ccccc2OC)o1`: the viability was 116% in assay [1]; 116% (inactive) in assay [3]; 80.2% (inactive) in assay [4]; 94.8% (inactive) in assay [5]; 106% in assay [6] (setting [9]); 94.8% in assay [6] (setting [10]). Also, in assay [2], the Her2 level is 96% (inactive). For the same compound, the differential viability (reversal) in assay [6] (H69AR cells + 2 uM doxorubicin) is -11% (inactive). Further, the inhibition in assay [7] was -6.44% (inactive); in assay [8], -6.51% (inactive).
With `CCSc1nnc2c(n1)OC=Nc1ccc(Br)cc1-2`, the viability was 92.5% in assay [1]; 92.5% (inactive) in assay [3]; 79.3% (inactive) in assay [4]; 99.7% (inactive) in assay [5]; 86.7% in assay [6] (setting [9]); 99.7% in assay [6] (setting [10]). In addition, the Her2 level in assay [2] is 86% (inactive). Also, in assay [6] (H69AR cells + 2 uM doxorubicin), the differential viability (reversal) was 12.9% (inactive). Further, the inhibition in assay [7] was -0.66% (inactive); in assay [8] it was -4.67% (inactive).
As to `Cc1nc(-c2cccc(N)c2)cs1`, the viability was 103% in assay [1]; 103% (inactive) in assay [3]; 84.3% (inactive) in assay [4]; 103% (inactive) in assay [5]; 96.8% in assay [6] (setting [9]); 103% in assay [6] (setting [10]). Moreover, in assay [2], the Her2 level is 94.5% (inactive). Moreover, the differential viability (reversal) in assay [6] (H69AR cells + 2 uM doxorubicin) is 6.14% (inactive). In addition, the inhibition in assay [7] is -1.33% (inactive); in assay [8], -2.3% (inactive).
For the compound `CCOC(=O)c1[nH]c(C)c(C(=O)N(C)C)c1C`, the viability is 110% in assay [1]; 110% (inactive) in assay [3]; 103% (inactive) in assay [4]; 95.6% (inactive) in assay [5]; 96.6% in assay [6] (setting [9]); 95.6% in assay [6] (setting [10]). The Her2 level in assay [2] is 88.5% (inactive). Further, in assay [6] (H69AR cells + 2 uM doxorubicin), the differential viability (reversal) is -0.97% (inactive). The inhibition in assay [7] is -5.79% (inactive); in assay [8], -7.3% (inactive).
In the case of `CSc1nnc2c3ccccc3n(CCc3ccccc3)c2n1`, the viability is 90% in assay [1]; 90% (inactive) in assay [3]; 68.6% (inactive) in assay [4]; 89.4% (inactive) in assay [5]; 86.1% in assay [6] (setting [9]); 89.4% in assay [6] (setting [10]). Moreover, in assay [2], the Her2 level was 100% (inactive). Moreover, the differential viability (reversal) in assay [6] (H69AR cells + 2 uM doxorubicin) is 3.33% (inactive). Besides, the results for the inhibition in assay [7] and in assay [8] were -1.35% (inactive) and 46.2% (active), respectively.
